bIAP activator: intestinal alkaline phosphatase (bovine) activation; purified bovine IAP, CDP-star luminescence, 30 min; hits give high values; fold of DMSO-control signal, blank-subtracted; activation factor at 20 µM; hit rate 0.17% among 200,000;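 active = activation factor of 2 or more at 20 µM, a signal rise over negative controls twice the positive control's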
mIAP block: blocks mouse intestinal alkaline phosphatase; inhibition, % at 10 µM; purified mouse IAP, CDP-Star luminescence, 30 min; hit rate 0.2% among 330,000;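 active = inhibition of at least 40% at 10 µM in the primary screen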;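 also: plate controls were DMSO with enzyme for no effect and no enzyme wells for full effect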
hIAP act: increases human intestinal alkaline phosphatase activity; activation factor at 10 µM; purified human IAP, CDP-Star luminescence, 30 min; hits give high values; 1 = vehicle-only enzyme, 0 = enzyme-free background; hit rate 0.16% among 330,000; P09923; AID 2524;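 active = activation factor of the enzyme at least 2-fold when tested at 20 µM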
Target sequence (P09923 whole entry, looked up): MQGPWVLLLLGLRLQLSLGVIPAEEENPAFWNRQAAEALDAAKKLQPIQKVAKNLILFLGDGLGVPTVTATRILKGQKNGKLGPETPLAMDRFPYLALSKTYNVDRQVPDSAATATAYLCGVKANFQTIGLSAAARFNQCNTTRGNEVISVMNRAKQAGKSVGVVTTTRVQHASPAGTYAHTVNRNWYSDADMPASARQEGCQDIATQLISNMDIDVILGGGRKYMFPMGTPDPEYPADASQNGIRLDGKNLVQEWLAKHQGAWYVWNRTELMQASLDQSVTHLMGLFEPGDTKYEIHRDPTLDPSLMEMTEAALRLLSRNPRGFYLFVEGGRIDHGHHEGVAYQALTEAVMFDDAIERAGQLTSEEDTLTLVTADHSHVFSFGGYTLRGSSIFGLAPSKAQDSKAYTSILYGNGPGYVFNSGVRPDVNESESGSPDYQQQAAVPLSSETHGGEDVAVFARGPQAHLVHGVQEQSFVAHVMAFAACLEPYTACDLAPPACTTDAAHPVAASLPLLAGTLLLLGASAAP
hIAP inh: human IAP inhibition; purified IAP, CDP-Star luminescence, 30 min; hit rate 0.12% among 330,000; inhibition, % at 10 µM; P09923; AID 2544;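 active = inhibition reaching a set limit with compound at 10 µM in the primary screen, cut at about 35% in these data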;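 also: plate controls were DMSO wells with enzyme for no effect and no-enzyme buffer wells for full effect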
mIAP act: increases mouse intestinal alkaline phosphatase activity | hit rate 0.24% among 330,000 | muIAP, CDP-Star luminescence, 30 min; hits give high values; 1 = vehicle-only enzyme signal, 0 = enzyme-free wells | AID 2805 | activation factor at 10 µM;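 active = activation factor of at least 2 at 20 µM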
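also added = chemiluminescent substrate CDP-Star | test system = mouse IAP enzyme | signal = chemiluminescence readout | compound = DMSO-dissolved test compounds | incubation = 30 min at room temperature | benchmarks = DMSO wells, no-enzyme wells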
bIAP inhibitor: blocks bovine intestinal alkaline phosphatase activity | purified bovine IAP, CDP-star luminescence, 30 min | inhibition, % at 20 µM | 190,000 tested, under 10 active | AID 1019;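 active = over 50% inhibition of intestinal alkaline phosphatase at 20 µM in the single-dose screen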
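System: Purified bovine intestinal alkaline phosphatase (IAP) enzyme | Input: IAP diluted 1/65,000,000 in the well | Also added: CDP-star chemiluminescent phosphatase substrate, 30 µM final | Dosing: 20 µM single dose | Times: Enzyme reaction for 30 min at room temperature | Detection: Luminescence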
* = called active by the depositor; i = inactive; · = no result shown. The list is not random: actives were taken first. Their share in the collection is about 0.72%.

SMILES	bIAP activator	mIAP block	hIAP act	hIAP inh	mIAP act	bIAP inhibitor
COc1ccccc1OCC(=O)Nc1cc(C)ccc1NC(=O)c1ccco1	·	-5.1	1	0.0	1.05	·
O=[N+]([O-])c1ccc(S(=O)(=O)N2CCN(Cc3ccco3)CC2)cc1	·	-7.6	1.09	-8.7	1.08	·
Cc1c(Cl)cccc1NC(=S)NCc1ccccc1Cl	1.1	-169.4	1.01	-1.0	2.69*	-5.9
COc1ccc(C(CCc2ccc(C)o2)NC(=O)Nc2ccc(OC)cc2OC)cc1 (stereo unspecified)	1.1	-103.5	0.832	16.8	2.04*	-11.5
C[C@@H](NC(=O)c1nc[nH]c1C(=O)N[C@H](C)c1ccccc1)c1ccccc1	·	2.4	1.2	-20.1	0.976	·
O=C(Nc1ccccc1)Nc1ccc(S(=O)(=O)N2CCCCC2)cc1	0.8	-140.3	0.938	6.2	2.4*	17.2
O=S(=O)(c1ccc(NC(=S)NCCC(c2ccccc2)c2ccccc2)cc1)N1CCOCC1	0.9	-107.1	0.93	7.0	2.07*	6.2
Cc1nc2cc(NCc3nc4ccccc4n3Cc3ccccc3)ccc2n1C	1.5	-1.1	1.16	-15.6	1.01	-52.8
CC1(C)C(=S)N(Cc2ccccc2)c2ccccc21	·	4.7	0.859	14.1	0.953	·
Cc1ccc(NC(=O)[C@@H]2CCC(=O)N2C2OC(=O)c3ccccc32)cc1Cl (stereo partly specified)	·	18.5	0.942	5.8	0.815	·
CCCCC(=O)NC(=S)Nc1ccccc1C(=O)Nc1ccccc1	1	4.7	1.01	-1.2	0.953	3.5
Cc1ccc(CN2C(=O)C(C)Nc3ncnc(N4CCN(c5ccccn5)CC4)c32)cc1 (stereo unspecified)	·	6.3	0.939	6.1	0.937	·
CCOC(=O)c1sc(N=NC2=C(O)CCCC2=O)c(C(=O)OCC)c1C	1.1	40.0*	0.758	24.2	0.6	-11.6
O=C(Nc1ccc(F)c(Cl)c1)Nc1ccc(Cl)cn1	1.1	-4.9	0.992	0.8	1.05	-8.0
CC(C)(C)c1ccc(NC(=O)COc2ccc(-n3ccnc3)cc2)cc1	2.6*	-23.3	1.07	-6.7	1.23	-164.6
Cc1oc(S(=O)(=O)N2CCCCC2)cc1NC(=O)Nc1ccc(Cl)cc1	·	-155.9	1.35	-35.0	2.56*	·
COc1ccc(Cl)c2sc(N(CCN(C)C)C(=O)c3ccc4c(c3)OCCO4)nc12	·	0.3	1.1	-9.6	0.997	·
C/C(CC(=O)NC(C)C)=N\NC(=O)COc1cc(C)c(Br)cc1Br	2.6*	-2.5	0.94	6.0	1.02	-159.3
Cc1ccccc1CN(C)C1CCN(C)CC1	·	-8.6	0.94	6.0	1.09	·
CCCOC(=O)c1ccc(Oc2c(-c3ccc(OC)cc3O)n[nH]c2C)cc1	1.2	2.0	1.8	-79.9	0.98	-15.3
CC(C)(C)CC(C)(C)NC(=S)Nc1ccc(S(=O)(=O)N2CCOCC2)cc1	1	-115.4	0.923	7.7	2.15*	-3.4
OCC[C@@H]1C[C@H](O)[C@@H](O)[C@@]2(CCCO2)O1	·	6.6	1.13	-12.7	0.934	·
CCOc1ccc(S(=O)(=O)N2CCN(Cc3ccc4c(c3)OCO4)CC2)cc1C	·	0.3	1.04	-3.8	0.997	·
CC1=C(C(=O)OCc2ccccc2)C(c2ccc(N(C)C)cc2)NC(=O)N1 (stereo unspecified)	2.8*	3.3	0.802	19.8	0.967	-183.9
O=C(O)Cn1nnc(-c2cccs2)n1	1	3.2	0.958	4.2	0.968	-0.6
SMILES	bIAP activator	mIAP block	hIAP act	hIAP inh	mIAP act	bIAP inhibitor
CCNC(=O)COC(=O)c1ccc(-c2nc3ccccc3s2)s1	1.1	-7.6	1.05	-5.4	1.08	-10.2
COc1cc(NC(=O)C2CCC(CNc3c(N4CCC(C)CC4)c(=O)c3=O)CC2)cc(OC)c1 (stereo unspecified)	1.3	-23.0	0.918	8.2	1.23	-28.0
COc1cc2c(cc1OC)C(C(=O)Nc1ccc3c(c1)OCCO3)C1c3ccccc3CCN1C2=O (stereo unspecified)	2.5*	-94.3	0.953	4.7	1.94	-145.9
Cc1ccc(NC(=O)CSc2nc3ccccc3c(=O)n2CCCN2CCCCC2)cc1Cl	2.6*	-46.5	1.33	-33.1	1.47	-162.5
Cc1cccc2nc(CSc3nc4ccccc4[nH]3)cn12	2.6*	9.9	0.916	8.4	0.901	-155.3
CCOc1ccc(C(=O)NCCC(=O)N2CCC3(CC2)NCCc2[nH]cnc23)cc1OCC	·	7.8	1.02	-2.1	0.922	·
Nc1ccccc1C#CC(=O)c1ccccc1	·	-2.0	1.01	-1.4	1.02	·
CN1CCN(S(=O)(=O)c2cccc(C(=O)N(C)CC(=O)Nc3ccc(F)c(F)c3F)c2)CC1	·	8.0	0.979	2.1	0.92	·
O=C(NC1CC2CCCC(C1)N2C1CC1)NC12CC3CC(CC(C3)C1)C2 (stereo unspecified)	3.1*	·	·	·	·	-213.7
O=C1/C(=C/c2ccc(O)c(O)c2)SC(=S)N1Nc1ccccc1	0.5	·	·	·	·	·
CC1CCCCC1NC(=S)Nc1ccc(Cl)cc1Cl (stereo unspecified)	1	-177.8	1.05	-5.3	2.78*	-2.3
C[C@]12C=CC(=O)C=C1CC[C@@H]1C2C(O)C[C@@]2(C)C1CC[C@]2(O)C(=O)COC(=O)CCC(=O)NC(CC(=O)O)C(=O)O (stereo partly specified)	·	5.9	1.02	-1.8	0.941	·
Cc1nn(C)c(C)c1CNC(=O)Nc1cccc(Cl)c1	1	-23.4	1.11	-10.9	1.23	-4.1
Cc1ccc(-n2c(SCC(N)=O)nnc2-c2cccnc2)c(C)c1	1	-102.6	0.993	0.7	2.03*	3.3
Cc1ccc(NC(=S)NCC(C)CSc2ccc(Cl)cc2)cc1 (stereo unspecified)	0.7	-165.3	1.36	-35.7	2.65*	30.8
CCN1C(=O)/C(=C/C=C2/SCCN2C)SC1=S	0.9	48.3*	0.908	9.2	0.517	13.3
COc1ccccc1NC(=O)CN1CCN(C2c3ccccc3-c3ccccc32)CC1	2*	-9.1	1.1	-9.8	1.09	-95.5
CCOC(=O)C1CCN(C(=O)c2cc(S(=O)(=O)N3CCCCCC3)ccc2OC)CC1	·	-4.0	1.03	-3.5	1.04	·
CC(=O)c1ccc(N2CCN(S(=O)(=O)c3c(C)[nH]c(C)c3C(=O)N3CCCCC3)CC2)cc1	·	-2.1	1.15	-15.0	1.02	·
Cc1ccccc1-n1nc2c(c1NC(=O)c1ccc(S(=O)(=O)N(C)C)cc1)CSC2	1	45.5*	0.992	0.8	0.545	1.1
Cc1ccc(C(=O)C(NC(=O)c2ccco2)Nc2sc3c(c2C(N)=O)CCCC3)cc1 (stereo unspecified)	3.6*	11.0	1.12	-11.9	0.89	-262.9
O=c1cc(-c2ccc(O)cc2)oc2c1ccc1ccccc12	·	3.9	1.09	-8.9	0.961	·
CCC(C)N(C(=O)Cn1nnc2ccccc21)C(C(=O)Nc1ccc(F)cc1)c1cccc(OC)c1 (stereo unspecified)	1.3	-130.6	1.16	-15.8	2.31*	-30.3
CC(=O)OCC(=O)c1c[nH]c2ccccc12	1.1	2.5	0.885	11.5	0.975	-7.9
COc1ccc(C2=NOC(Cn3nc(-c4ccccc4)cc3C(=O)NCc3ccc(C)cc3)C2)cc1 (stereo unspecified)	·	-231.1	1.08	-8.3	3.31*	·
Cc1noc(C)c1C(=O)Nc1ccc(S(=O)(=O)N2CCC(C)CC2)cc1	·	50.6*	1.12	-11.6	0.494	·
N#Cc1cc(Oc2ccc3ccccc3c2)c(-n2nnc3ccccc32)cc1C#N	0.7	2.8	0.867	13.3	0.972	25.3

Screening data as filed in PubChem BioAssay.
